As a reminder, the inhibition in vivo is the relative decrease from the control value, in per cent. The term ED50 denotes the dose that gives a 50% effect, or the effect in half of the subjects.

In ChEMBL document CHEMBL3228037, “Syntheses and antiinflammatory actions of 4,5,6,7-tetrahydroindazole-5-carboxylic acids” (J Med Chem, 1979) one finds inhibition in vivo, ED50 and MUD data, which are given here for 28 compounds.

Each structure is given as a SMILES string.

For series [1], the system named is Rattus norvegicus. In words: Antiinflammatory activity in rat assessed as inhibition of carrageenan-induced paw edema at 25 mg/kg, po preincubated for 1 hr followed by carrageenan challenge relative to control. The series is classed as functional. Put shortly:
(§1)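 Winter carrageenan edema screen in rats. Compound was given orally as a suspension in 0.5% CMC at 100 and/or 25 mg/kg. One hour later, 1% carrageenan solution was injected into the hind paw.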
(In general: Carrageenan injected into the paw causes an acute inflammation.)

The test system of series [2] is Mus musculus. Description: Analgesic activity in po dosed mouse assessed as inhibition of acetic acid-induced writhing. Type of series: functional. Put shortly:
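Acetic acid writhing test after Koster, using 10 male mice per dose.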
In general terms: An intraperitoneal irritant provokes the stretching counted in writhing tests.

Series [3] deals with Rattus norvegicus. Description: Antiinflammatory activity in rat assessed as inhibition of carrageenan-induced paw edema at 10 mg/kg, po preincubated for 1 hr followed by carrageenan challenge relative to control. The series is classed as functional. Put shortly:
(§2)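 Winter carrageenan paw edema in rats. Oral dosing as a suspension in 0.5% CMC was followed 1 h later by 1% carrageenan injected into the hind paw. Several doses were tested, and ED50 was read from the dose-response curve.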

Series [4] deals with Rattus norvegicus. Description: Antiinflammatory activity in rat assessed as inhibition of carrageenan-induced paw edema at 2.5 mg/kg, po preincubated for 1 hr followed by carrageenan challenge relative to control. The series is classed as functional. An outline of the steps: as §2
Series [5] has as its system Rattus norvegicus. In words: Ulcerogenic activity in po dosed rat assessed as induction of lesions in gastric mucosa measured after 24 hrs. The series is classed as toxicity, organism-based. The settings on record: in vivo. An outline of the steps: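 Compounds were suspended in 0.2% carboxymethylcellulose and given orally to seven male rats per dose, at five or more doses; controls got vehicle alone. Rats were killed 24 h later, and gastric lesions (hemorrhage, erosion, ulcer) were counted blind. MUD, the dose giving two lesions, was calculated graphically.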

Series [6] concerns Rattus norvegicus. In words: Antiarthritic activity in po dosed rat assessed as reduction of adjuvant-induced foot volume administered as qd for 14 days starting on day 14 after adjuvant inoculation measured on day 28. The series is classed as functional. Put shortly:
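Rats with established adjuvant arthritis (Newbould method) were dosed orally once daily for 14 days, starting on day 14 after adjuvant inoculation. Foot swelling was measured as volume. ED50 was estimated from the dose-response curve.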

Series [7] has as its system Rattus norvegicus. In words: Antiinflammatory activity in po dosed rat assessed as inhibition of carrageenan-induced paw edema preincubated for 1 hr followed by carrageenan challenge relative to control. The series is classed as functional. Put shortly:
as §2

In series [8] the test system is Rattus norvegicus. In words: Antiinflammatory activity in rat assessed as inhibition of carrageenan-induced paw edema at 100 mg/kg, po preincubated for 1 hr followed by carrageenan challenge relative to control. The series is classed as functional. Put shortly:
as §1

Series [9] concerns Rattus norvegicus. Description: Antiinflammatory activity in rat assessed as inhibition of carrageenan-induced paw edema at 3 mg/kg, po preincubated for 1 hr followed by carrageenan challenge relative to control. Type of series: functional. An outline of the steps:
as §2

In series [10] the test system is Rattus norvegicus. Description: Antiinflammatory activity in rat assessed as inhibition of carrageenan-induced paw edema at 50 mg/kg, po preincubated for 1 hr followed by carrageenan challenge relative to control. Type of series: functional. Put shortly:
as §2

In the case of `O=C(O)C1CCc2c(cnn2-c2ccncc2)C1` (centres undefined), the inhibition in vivo at 25 mg/kg in [1] amounted to 13.4%.

`O=C(O)C1CCc2c(cnn2-c2ccccc2)C1` (centres undefined): the ED50 was determined as 4.7 mg/kg in series [2], 1.5 mg/kg in series [6] and 3.5 mg/kg in series [7]. Moreover, in series [3], the inhibition in vivo at 10 mg/kg came out at 72.6%. Also, the inhibition in vivo at 2.5 mg/kg in series [4] was 40.6%. The MUD in [5] worked out at 20 mg/kg.

Regarding `O=C(O)C1CCc2c(cnn2-c2ccc(Cl)cc2)C1` (centres undefined), the ED50 in series [2] was determined as 7 mg/kg; in [6], 6.4 mg/kg; in series [7] it was 17 mg/kg. The inhibition in vivo at 10 mg/kg in [3] was 39.4%. In series [1], the inhibition in vivo at 25 mg/kg worked out at 39.4%. The MUD in series [5] is 70 mg/kg.

In the case of `O=C(O)C1CCc2c(cnn2-c2cccc(F)c2)C1` (centres undefined), the inhibition in vivo at 25 mg/kg in series [1] stood at 38.2%.

For `Cc1ccc(-n2ncc3c2CCC(C(=O)O)C3)cc1` (centres undefined), the inhibition in vivo at 25 mg/kg in series [1] was determined as 38.7%.

On to `Cc1ccccc1-n1ncc2c1CCC(C(=O)O)C2` (centres undefined), for which, in [1], the inhibition in vivo at 25 mg/kg is 0%.

On to `COc1ccc(-n2ncc3c2CCC(C(=O)O)C3)cc1` (centres undefined), for which the inhibition in vivo at 25 mg/kg in series [1] was 9.8%.

For the compound `O=C(O)C1CCc2c(cnn2-c2ccc(O)cc2)C1` (centres undefined), the inhibition in vivo at 100 mg/kg in [8] worked out at 14.7%.

As to `O=C(O)C1CCc2c(cnn2-c2cccc(C(F)(F)F)c2)C1` (centres undefined), the inhibition in vivo at 25 mg/kg in series [1] was 35.6%.

As to `O=C(O)C1CCc2c(cnn2-c2ccccn2)C1` (centres undefined), in series [1], the inhibition in vivo at 25 mg/kg stood at 57.9%.

Consider `O=C(O)C1CCc2c(cnn2-c2cccc3ccccc23)C1` (centres undefined), for which, in series [1], the inhibition in vivo at 25 mg/kg came to 13.1%.

Turning to `O=C(O)C1CCc2c(cnn2Cc2ccccc2)C1` (centres undefined), the inhibition in vivo at 25 mg/kg in [1] amounted to 15.9%.

Take `O=C(O)C1CCc2nn(-c3ccccc3)cc2C1` (centres undefined): in series [8], the inhibition in vivo at 100 mg/kg is 36.4%.

As to `O=C(O)C1CCc2nn(-c3ccc(Cl)cc3)cc2C1` (centres undefined), the inhibition in vivo at 100 mg/kg in series [8] was determined as 17.9%.

Consider `Cc1ccc(-n2cc3c(n2)CCC(C(=O)O)C3)cc1` (centres undefined), for which the inhibition in vivo at 100 mg/kg in series [8] is 10.8%.

Consider `Cc1ccccc1-n1cc2c(n1)CCC(C(=O)O)C2` (centres undefined), for which the inhibition in vivo at 100 mg/kg in series [8] turned out to be 38%.

Take `COc1ccc(-n2cc3c(n2)CCC(C(=O)O)C3)cc1` (centres undefined): in [8], the inhibition in vivo at 100 mg/kg came to 6%.

In the case of `O=C(O)C1CCc2nn(-c3cccc(C(F)(F)F)c3)cc2C1` (centres undefined), the inhibition in vivo at 100 mg/kg in series [8] was 14.8%.

Take `O=C(O)C1CCc2nn(-c3ccccn3)cc2C1` (centres undefined): the inhibition in vivo at 100 mg/kg in series [8] was determined as 11.5%.

Consider `O=C(O)C1CCc2nn(-c3cccc4ccccc34)cc2C1` (centres undefined), for which, in series [1], the inhibition in vivo at 25 mg/kg amounted to 0%.

Regarding `O=C(O)C1CCc2nn(Cc3ccccc3)cc2C1` (centres undefined), in [8], the inhibition in vivo at 100 mg/kg turned out to be 3.7%.

On to `O=C(O)c1nn(-c2ccccc2)c2c1CC(C(=O)O)CC2` (centres undefined), for which the inhibition in vivo at 100 mg/kg in series [8] came out at 0%.

For `O=C(O)c1nn(-c2ccc(Cl)cc2)c2c1CC(C(=O)O)CC2` (centres undefined), in series [8], the inhibition in vivo at 100 mg/kg came out at 0%.

Take `Cc1ccc(-n2nc(C(=O)O)c3c2CCC(C(=O)O)C3)cc1` (centres undefined): in [8], the inhibition in vivo at 100 mg/kg was found to be 0%.

For the compound `O=C(O)c1nn(-c2cccc(C(F)(F)F)c2)c2c1CC(C(=O)O)CC2` (centres undefined), in series [8], the inhibition in vivo at 100 mg/kg was determined as 0%.

For the compound `O=C(O)c1ccccc1Nc1cccc(C(F)(F)F)c1` [FLUFENAMIC ACID], the ED50 was 160 mg/kg in series [2], 5.1 mg/kg in [6] and 20 mg/kg in [7]. Besides, the MUD in series [5] was 50 mg/kg.

For the compound `COc1ccc2c(c1)c(CC(=O)O)c(C)n2C(=O)c1ccc(Cl)cc1` [INDOMETHACIN], the inhibition in vivo at 3 mg/kg in series [9] is 35.5%. Also, the values for the ED50 in series [2], in series [6] and in [7] were 6.3 mg/kg, 0.3 mg/kg and 3.8 mg/kg, respectively. The MUD in [5] was 5.6 mg/kg.

In the case of `CCCCC1C(=O)N(c2ccccc2)N(c2ccccc2)C1=O` [PHENYLBUTAZONE], the inhibition in vivo at 50 mg/kg in series [10] is 43.4%. For the same compound, the ED50 in [2] was determined as 810 mg/kg; in series [6], 12 mg/kg; in series [7], 78 mg/kg. The MUD in series [5] was 90 mg/kg.
